MsrA inh: bovine MsrA enzyme inhibitors, primary screen, biochemical, absorbance, HTS; Methionine sulfoxide reductase A (Bos taurus); purified bovine MsrA, absorbance read-out; inhibition, % at 15.5 µM; actives 0.75% (n = 360,000); in the data active = inhibition above about 4.5%;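 note: 0% = vehicle wells with enzyme and 100% = reference inhibitor wells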
AI-2 QS mod: Vibrio harveyi AI-2 quorum sensing modulators, primary screen, JMH597 strain, luminescence/OD600 ratio | Vibrio harveyi JMH597 AI-2 luminescence/OD600 ratio, 9 h; active compounds read low; strain lacks LuxN and CqsS sensors; 0 = neutral-control median | activity change, % at 7.5 µM | actives 0.4% (n = 300,000); in the data active = activity change below about -75%, passing the limit was not always enough; inconclusive = no clear call, values can overlap the other calls;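 note: luminescence divided by OD600 gain over 9 h not by final OD600 alone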
HTR2A ag: mouse Htr2a agonists via beta-arrestin recruitment, primary screen, cell-based, luminescence | AID 624169, 2012 | actives 0.66% (n = 360,000) | 5-hydroxytryptamine receptor 2A (Mus musculus), P35363 | CHO-K1 mHTR2A beta-arrestin complementation; percent of 30 µM serotonin response | activation, % at 7.6 µM;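 active = activation above a run cutoff, the mean activation of all tested compounds plus 3 SD, cut at about 14% in these data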;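 note: 0% = plate median of compound wells and 100% = 30 µM serotonin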
Target sequence (P35363 whole entry, looked up): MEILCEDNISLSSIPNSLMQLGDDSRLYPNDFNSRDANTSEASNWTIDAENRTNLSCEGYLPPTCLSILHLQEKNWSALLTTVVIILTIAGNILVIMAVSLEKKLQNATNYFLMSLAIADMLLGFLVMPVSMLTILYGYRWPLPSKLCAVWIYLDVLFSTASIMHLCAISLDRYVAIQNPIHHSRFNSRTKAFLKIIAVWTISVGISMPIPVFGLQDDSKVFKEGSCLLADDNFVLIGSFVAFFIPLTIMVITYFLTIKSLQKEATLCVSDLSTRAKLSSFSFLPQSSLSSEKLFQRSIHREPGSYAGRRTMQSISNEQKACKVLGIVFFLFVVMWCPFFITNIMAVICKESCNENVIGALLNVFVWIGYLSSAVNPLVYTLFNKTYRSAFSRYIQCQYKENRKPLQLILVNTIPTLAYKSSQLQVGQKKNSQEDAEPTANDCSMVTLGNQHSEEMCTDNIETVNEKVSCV
AHR act: AHR activators, primary screen, cell-based, luminescence, luciferase reporter, human. AHR-responsive luciferase reporter cells. activation, % at 5 µM. actives 2.5% (n = 320,000). AID 2796, 2010; in the data active = activation above about 47%;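 note: 0% = vehicle wells and 100% = reference agonist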
MsrA act: bovine MsrA enzyme activators, primary screen, biochemical, absorbance, HTS; activation, % at 10.6 µM; purified bovine MsrA, absorbance read-out; Methionine sulfoxide reductase A (Bos taurus); actives 0.3% (n = 360,000); in the data active = activation above about 7.5%;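 note: 0% = vehicle and 100% = reference activator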
Tb MetRS inh: T. brucei MetRS inhibitors, primary screen, biochemical, luminescence. methionyl-tRNA synthetase (Trypanosoma brucei brucei). purified T. brucei MetRS, ATP depletion, Kinase-Glo luminescence. inhibition, % at 11.9 µM. actives 0.4% (n = 360,000);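 active = inhibition above a per-plate cutoff of the control wells' mean inhibition plus 3 SD, cut at about 5.5% in these data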;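 note: 0% = DMSO wells median and 100% = median of wells with control inhibitor compound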
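Material – parasite MetRS enzyme · Medium – HEPES-MgCl2-KCl buffer plus DTT, spermine, BSA, pyrophosphatase · Reagent – ATP, methionine and E. coli bulk tRNA substrates · Times – 15 min enzyme-compound preincubation, 2 h reaction, 10 min detection, 25 °C · Measured by – luminescence of leftover ATP · Evaluation – percent inhibition relative to median high and low control wells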
The depositor's hits bear a star; ? = inconclusive; . = no result shown. The list is not random: actives were taken first. Their share in the collection is about 4.4%.

SMILES | MsrA inh | AI-2 QS mod | HTR2A ag | AHR act | MsrA act | Tb MetRS inh
CCc1ccc(N2CC(C(=O)N/N=C/c3ccccc3)CC2=O)cc1 (centres undefined) | 0 | 8 | -5 | -1 | 1 | -1
Cc1cccc(C=Nc2ccc3c4c(cccc24)CC3)c1O | 1 | -9 | 1 | 40 | -4 | 0
COC(=O)[C@]12CCCCC=C1N(Cc1ccc3c(c1)OCO3)C(=O)[C@H](CC(=O)N1CCC(c3ccccc3)CC1)C2 | 0 | . | 4 | . | . | 0
Cc1cc2nn(-c3ccccc3)nc2cc1NC(=O)c1cccs1 | 2 | 32 | -4 | 68* | 1 | -1
O=C(Nc1ccccc1N1CCCC1)c1ccc(Cl)cc1Cl | -1 | 13 | -6 | 39 | -2 | 0
CC(Oc1ccccc1)C(=O)Nc1ccccc1O (centres undefined) | 0 | 9 | -5 | 49* | -1 | 0
Cc1cc(OCC(O)CN2CCCC2)cc(C)c1Cl (centres undefined) | -1 | 10 | 6 | 2 | -4 | -1
Brc1ccc2[nH]c3c(c2c1)CCC3 | 0 | 13 | -2 | 11 | -1 | 0
CCOc1ccc2c(C)nc(NC3=NC(C)(C)C=C(C)N3)nc2c1 | 0 | 37 | -4 | 64* | -9 | 0
CC1CCCCC1NC(=O)CSc1nnnn1C (centres undefined) | 0 | . | 4 | . | -3 | 0
O=C(NC(=S)N1CCCCC1)c1csc([N+](=O)[O-])c1 | 1 | 22 | -1 | -2 | -11 | -1
Cc1ccc(C)c(/C=C/C(=O)c2ccccc(=O)c2O)c1 | 0 | 15 | -6 | 4 | -6 | -1
NCC(c1ccccc1)c1c[nH]c2ccccc12 (centres undefined) | 0 | 9 | -6 | 46 | -3 | 0
CC(CCC(C)C(C)(C)C)[C@@H]1CC[C@H]2C3C[C@H](OS(O)(=S)=S)[C@H]4C[C@H](OS(O)(=S)=S)[C@@H](OS(O)(=S)=S)C[C@]4(C)[C@H]3CC[C@]12C (some centres undefined) (tested in a mixture with another compound) | . | . | 14 | -2 | -5 | 16*
Oc1ccccc1-n1c(-c2ccccc2)ccc1-c1ccccc1 | 1 | 9 | 1 | 51* | 3 | -1
COc1ccc(Nc2nc(OC)nc(N3CCOCC3)n2)cc1 | 0 | 8 | 2 | 51* | -5 | 0
CC(=O)Nc1cccc(N/C=C(\C=O)c2nc3ccccc3o2)c1 | 2 | 65 | 1 | 59* | -2 | 0
N#CC1=C(N)Oc2cc(N)ccc2C1c1ccccc1F (centres undefined) | -1 | 3 | 6 | 4 | -3 | 0
Cc1cc(C(=O)Nc2sc(C)c(C)c2C#N)c(C)o1 | -1 | 5 | 0 | 76* | -12 | -2
Cc1nc2ccccc2n1/N=C/c1ccc([N+](=O)[O-])s1 | 1 | 24 | 1 | 52* | 3 | 0
O=C(C[n+]1ccccc1)N/N=C/c1cc(Br)cc(Br)c1O | . | -149* | -37 | 1 | -3 | 1
S=c1[nH]nc(-c2ccccc2)n1/N=C/c1ccc(Cl)cc1 | -1 | 31 | 5 | . | 4 | 0
CCOc1nc(C)ccc1-c1noc(-c2ccccc2OC)n1 | 0 | 20 | 1 | 50* | 3 | -1
COc1cccc(C(NC(C)=O)c2nc(-c3ccoc3)cs2)c1 (centres undefined) | 2 | . | 0 | . | 3 | 0
O=C(c1ccco1)N1CCN(C(=O)c2cnn(-c3ccc(F)cc3)c2-n2cccc2)CC1 | 0 | . | 3 | . | -5 | 0
SMILES | MsrA inh | AI-2 QS mod | HTR2A ag | AHR act | MsrA act | Tb MetRS inh
O=C(c1cccn2c(=O)c3cc4ccccc4cc3nc12)N1CCN(c2ccccc2)CC1 | . | 10 | . | 71* | . | .
CS(=O)(=O)c1cccc(OCCCN2CCC(C(O)(c3ccccc3)c3ccccc3)CC2)c1 | -1 | . | . | . | . | .
CCc1ccc(NC(=O)CCn2c(=O)c3cccn3c3ccccc32)cc1 | 0 | 4 | -12 | 50* | 0 | -1
CN(C(=O)c1ccnn1C)C1CCCN(Cc2ccccc2F)C1 (centres undefined) | 0 | 24 | -3 | . | -1 | 0
O=[N+]([O-])c1ccc(SN2CCCCC2)c([N+](=O)[O-])c1 | 0 | . | . | . | . | .
Cc1ccc(C(=O)Nc2nc(-c3cccnc3)cs2)o1 | 1 | 1 | 6 | 70* | -14 | -2
Cc1cc2c(nc1C)CCCN2Cc1ccccn1 | 0 | . | . | . | . | .
CSc1cccc(NC(=O)CC(C)n2ccnc2)c1 (centres undefined) | 0 | 13 | 6 | 58* | -1 | 1
Cc1ccc(NC(=O)CN(C)C(=O)COC(=O)c2nc3nccc(C)n3n2)cc1 | -1 | . | -1 | 1 | -6 | 0
CC(=O)Nc1ccc(NC(=O)c2cc(-c3ccc(C)cc3O)n[nH]2)cc1 | 1 | 2 | 3 | 12 | -3 | -1
O=C(N/N=C/c1ccc(Cl)cc1Cl)c1ccncc1 | 1 | 8 | -1 | 20 | -3 | -1
CSC(=NC#N)N1CCN(c2ccc(Cl)cc2)CC1 | -2 | 25 | -1 | 73* | -5 | 0
C[C@@H]1COc2cc(N3CCCC3)ccc2S(=O)(=O)N1 | -1 | . | . | . | . | .
Cc1ccc(Nc2nc3ccccc3n3nnnc23)cc1 | 2 | 3 | -1 | 52* | -4 | 1
CSc1ccc(-c2nc3cnccn3c2Nc2ccc3c(c2)OCO3)cc1 | . | 40 | 2 | 188* | -5 | 0
N#C/C(=C\c1ccc(-c2ccc(C(=O)O)cc2)o1)C(=O)Nc1ccc(F)cc1 | 0 | 31 | -2 | 77* | -4 | -1
O=c1c(Cl)c(N/N=C/c2ccc(Cl)cc2)cnn1-c1ccccc1 | 3 | 13 | 0 | 50* | -4 | -1
CN(C)C(=C(C#N)C#N)N1CCN(c2ccc(Cl)c(Cl)c2)CC1 | -1 | 14 | -1 | 62* | -1 | 0
c1ccc(CCCc2nc(-c3cccnc3)no2)cc1 | -1 | -62 | -2 | -4 | -4 | -1
COC(=O)C1=C(C)N(Cc2ccc(F)cc2)C(=S)NC1c1cccc(Br)c1 (centres undefined) | 1 | . | . | . | . | .
C[C@@H]1CN([C@H](C)CO)C(=O)CCCn2nncc2CO[C@H]1CN(C)C(=O)Nc1cccc2ccccc12 | 0 | . | 0 | . | -3 | 0
COC(=O)[C@]12C[C@H](CC(=O)NCCCN3CCCC3=O)C(=O)N(Cc3ccccc3)C1=C[C@H](C(C)(C)C)O[C@@H]2C | 0 | . | . | . | . | .
CN(C)[C@@H]1C(=O)C(C(=O)NCN2CCCC2)=C(O)[C@@]2(O)C(=O)C3=C(O)c4c(O)cccc4[C@@](C)(O)C3CC12 (some centres undefined) | . | 4 | . | . | . | .
CCN(CC)c1nc(C#N)cc(-c2ccc(OC)cc2)n1 | 8.0* | 16 | -3 | 42 | 6 | -1

Bioassay records from PubChem.
